# From ChEMBL document CHEMBL4402562, “Discovery of Novel Peptidomimetic Boronate ClpP Inhibitors with Noncanonical Enzyme Mechanism as Potent Virulence Blockers in Vitro and in Vivo” (J Med Chem, 2020)
# Active and inactive are the calls of the source. The calls are words filed in the database; no cut-off is given here.
# Columns and labels:
# [1] = target: T1, ATP-dependent Clp protease proteolytic subunit (Staphylococcus aureus (strain NCTC 8325)) (UniProt Q2G036); assay: Binding affinity to N-terminal His6-sumo-tagged full length Staphylococcus aureus ClpP expressed in Escherichia coli […] assessed as change in melting temperature at 100 uM by differential scanning calorimetry analysis
# T1 sequence (whole entry): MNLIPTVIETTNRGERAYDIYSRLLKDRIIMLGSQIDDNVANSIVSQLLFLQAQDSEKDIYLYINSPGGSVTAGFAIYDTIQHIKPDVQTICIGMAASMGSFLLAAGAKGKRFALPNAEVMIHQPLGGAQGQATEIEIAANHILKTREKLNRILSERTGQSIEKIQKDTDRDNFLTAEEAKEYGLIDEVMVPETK
# In short: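 DSC: SaClpP at 0.5 mg/mL (25 μM) incubated at RT with 100 μM inhibitor in assay buffer. Scanned at 1 °C/min over 30–90 °C, with a buffer-buffer scan subtracted. Tm taken as the thermogram peak maximum. Run once, single sample.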
# [2] = target: T1, ATP-dependent Clp protease proteolytic subunit (Staphylococcus aureus (strain NCTC 8325)); assay: (§1) Inhibition of N-terminal His6-sumo-tagged full length Staphylococcus aureus ClpP expressed in Escherichia coli BL2 (DE3) at 20-fold molar excess pre-incubated for 10 mins before Suc-LY-AMC addition and measured after 1 hr followed by dialysis for 72 hrs by fluorescence based assay relative to control
# In short: (§2)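 ClpP (1 μM, 100 mM Hepes pH 7.0, 100 mM NaCl) incubated 1 h at RT with 20-fold molar excess inhibitor or DMSO. Dialyzed at 4 °C, buffer changed after 6 h and then every 24 h. Aliquots assayed for peptidase activity with Suc-LY-AMC. Thrice, single sample.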
# [3] = target: T1, ATP-dependent Clp protease proteolytic subunit (Staphylococcus aureus (strain NCTC 8325)); assay: (§3) Inhibition of N-terminal His6-sumo-tagged full length Staphylococcus aureus ClpP expressed in Escherichia coli […] pre-incubated for 10 mins before Suc-LY-AMC addition and measured after 1 hr by fluorescence based assay
# In short: (§4)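 SaClpP (1 μM monomer) in 100 mM Hepes pH 7.0, 100 mM NaCl. Preincubated 10 min at RT with inhibitor, two-fold dilutions over 8 steps from 100 μM. Suc-LY-AMC at 200 μM, 380/440 nm recorded for 1 h at 37 °C, slopes normalized to DMSO. For kinact/Ki, inhibitor premixed with substrate and reaction started by enzyme, fitted by least squares. Thrice, triplicate wells.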
# [4] = target: T2, ATP-dependent Clp protease proteolytic subunit (Staphylococcus aureus (strain NCTC 8325), UniProt Q2G036); assay: as §3; in short: as §4
# T2 sequence (Q2G036 whole entry): T1 sequence (whole entry)
# [5] = target: T1, ATP-dependent Clp protease proteolytic subunit (Staphylococcus aureus (strain NCTC 8325)); assay: Inhibition of N-terminal His6-sumo-tagged full length Staphylococcus aureus ClpP expressed in Escherichia coli […] (DE3) assessed as Kinact/Ki ratio […] and measured after 1 hr by fluorescence based assay
# [6] = target: T2, ATP-dependent Clp protease proteolytic subunit; assay: Inhibition of ClpP in methicillin-resistant Staphylococcus aureus ATCC 33591 assessed as reduction in bacteria-induced hemolysis of sheep erythrocytes by measuring hemoglobin release incubated for 15 mins
# [7] = Induction of hemolysis in sheep erythrocytes by measuring hemoglobin release incubated for 15 mins; type: cell-based, Ovis aries, Erythrocyte
# In short: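 Serially diluted compound mixed directly with 2% sheep erythrocytes in 10 mM Tris pH 7.4, 0.9% NaCl. Buffer served as negative and water as positive control. After 1,500 rpm, 15 min spin, released hemoglobin read at 545 nm. Three experiments, triplicate tubes.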
# [8] = Cytotoxicity in human HeLa cells assessed as reduction in cell viability incubated for 24 hrs by MTT assay; type: cell-based
# In short: (§5)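 MTT assay. HeLa (3×10^3 cells) or HepG2 (4×10^3 cells) seeded in DMEM and grown 24 h, then given compound for a further 24 h. Absorbance read at 570 nm against DMSO wells. GI50 from dose-response fit; three experiments, triplicate wells.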
# [9] = Cytotoxicity in human HepG2 cells assessed as reduction in cell viability incubated for 24 hrs by MTT assay; type: cell-based; in short: as §5
# [10] = target: T1, ATP-dependent Clp protease proteolytic subunit (Staphylococcus aureus (strain NCTC 8325)); assay: as §1, with “[…] assessed as enzyme activity recovery level” for “(DE3)”, “dialysis up to” for “dialysis for”; parameters: scale not given: the % may be the effect or the level left; in short: as §2
# Staphylococcus aureus [11] = assay: Inhibition of Staphylococcus aureus ClpXP expressed in Escherichia coli […] at 1 to 100 uM using FITC-casein substrate in presence of ATP-regenerating system incubated for 50 mins by fluorescence based assay
# In short: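 3.6 μM SaClpP with 3 μM SaClpX in 25 mM Hepes pH 7.5, 20 mM MgCl2, 30 mM KCl, 0.03% Tween 20, 10% glycerol, 2 mM DTT. ATP regeneration: 4 mM ATP, 20 U/mL creatine kinase, 16 mM creatine phosphate. FITC-casein 0.048 mg/mL, 494/521 nm for 50 min; slope 300–1200 s vs DMSO. Thrice, triplicate wells.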
# Staphylococcus aureus [12] = assay: (§6) Antivirulence activity against methicillin-resistant Staphylococcus aureus ATCC 33591 infected in BALB/c mouse model of skin abscess assessed as reduction in skin inflammation at 3 mg/kg injected into shaved area of skin once daily for 4 days measured after 12 hrs post last dose by hematoxylin and eosin staining based optical microscopy; type: functional, organism-based
# In short: (§7)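 Same MRSA ATCC 33591 skin-abscess model in female BALB/c mice (n=5/group), 40 µL compound at 1.5 or 3 mg/kg injected into the infected shaved skin once daily for 4 days. On day 4 infected skin and heart, liver, spleen, lung, kidney fixed in 4% paraformaldehyde, embedded, sectioned, H&E stained and examined by microscopy; PBS-treated uninfected and vehicle controls.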
# Staphylococcus aureus [13] = assay: as §6, with “preservation of” for “reduction in”, “integrity” for “inflammation”; type: functional, organism-based; in short: as §7
# Staphylococcus aureus [14] = assay: as §6, with “severe alveolar destruction” for “skin inflammation”; type: functional, organism-based; in short: as §7
# Staphylococcus aureus [15] = assay: as §6, with “interstitium thickening” for “skin inflammation”; type: functional, organism-based; in short: as §7
# Staphylococcus aureus [16] = assay: as §6, with “heart histopathological changes” for “skin inflammation”; type: functional, organism-based; in short: as §7
# Staphylococcus aureus [17] = assay: as §6, with “liver histopathological changes” for “skin inflammation”; type: functional, organism-based; in short: as §7
# Staphylococcus aureus [18] = assay: as §6, with “kidney histopathological changes” for “skin inflammation”; type: functional, organism-based; in short: as §7
# Staphylococcus aureus [19] = assay: as §6, with “spleen histopathological changes” for “skin inflammation”; type: functional, organism-based; in short: as §7
# [20] = Inhibition of human ClpP (57 to 277 residues) expressed in Escherichia coli […] pre-incubated for 10 mins before Ac-WLA-AMC addition and measured after 1 hr by fluorescence based assay relative to control
# In short: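 hClpP (3.5 μM monomer) in 25 mM Tris-HCl pH 8.0, 100 mM KCl. Preincubated 10 min at RT with inhibitor, two-fold dilutions over 8 steps from 100 μM. Then 100 μM Ac-WLA-AMC, 380/440 nm for 1 h at 37 °C, slopes normalized to DMSO. Thrice, triplicate wells.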
# [21] = Inhibition of Pseudomonas aeruginosa ClpP1 expressed in Escherichia coli […] pre-incubated for 10 mins before Suc-LY- AMC addition and measured after 1 hr by fluorescence based assay relative to control
# In short: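 PaClpP1 (0.5 μM monomer) in 25 mM Tris-Cl pH 7.5, 150 mM NaCl. Preincubated 10 min at RT with inhibitor, two-fold dilutions over 8 steps from 50 μM. Then 50 μM Suc-LY-AMC, 380/440 nm for 1 h at 37 °C, slopes normalized to DMSO. Thrice, triplicate wells.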
# [22] = target: 20S proteasome (Homo sapiens) (UniProt P49721+P20618+P28074+P28062+P28065+P28072+P25786+P25787+P25788+P25789+P28066+P60900+O14818+Q8TAA3+P40306+A5LHX3+P49720+P28070+Q99436); assay: Inhibition of 20S proteasome (unknown origin) pre-incubated before Suc-LLVY-AM addition and measured after 1 hr by fluorescence based assay; type: protein-complex assay
# [23] = Inhibition of AlgW (unknown origin) up to 100 uM pre-incubated for 10 mins before Abz-T-V-A-W-pNA addition and measured after 1 hr by fluorescence based assay
# [24] = target: Coagulation factor X (Homo sapiens) (UniProt P00742); assay: Inhibition of human F10a up to 100 uM pre-incubated for 10 mins before Pefachrome Fxa addition and measured after […] based assay
# Staphylococcus aureus [25] = assay: Growth inhibition of methicillin-resistant Staphylococcus aureus ATCC 33591 up to 64 uM incubated for 18 hrs by broth microdilution method; type: functional, organism-based
# In short: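 MRSA ATCC 33591 at ~5×10⁵ CFU/mL in MHB with graded compound concentrations vs DMSO; OD600 growth curves over 18 h; three experiments, triplicate wells. MIC by CLSI broth microdilution in CAMHB, 0.5-256 µg/mL, 18 h at 37 °C, lowest concentration with no visible growth.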
# Coagulation factor X (Homo sapiens), sequence (P00742 41-179 limits assumed): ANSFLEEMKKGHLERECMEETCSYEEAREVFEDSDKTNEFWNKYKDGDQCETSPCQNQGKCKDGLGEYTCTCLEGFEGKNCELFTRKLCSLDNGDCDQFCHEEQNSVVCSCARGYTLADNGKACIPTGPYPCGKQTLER
# Coagulation factor X (Homo sapiens), sequence (P00742 235-488 limits assumed): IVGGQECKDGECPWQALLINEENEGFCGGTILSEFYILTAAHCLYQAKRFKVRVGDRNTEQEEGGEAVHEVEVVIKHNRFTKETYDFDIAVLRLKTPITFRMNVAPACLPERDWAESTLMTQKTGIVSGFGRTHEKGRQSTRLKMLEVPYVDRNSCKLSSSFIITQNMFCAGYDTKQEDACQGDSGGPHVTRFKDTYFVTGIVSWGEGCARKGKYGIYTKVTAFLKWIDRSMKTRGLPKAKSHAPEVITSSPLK
Structure (SMILES),inhibition [3],IC50 [4] [µM],Ratio [5] [×10² /s.M],EC50 [6] [µM],HC50 at 0.25 h [7] [µM],GI50 at 24 h [8] [µM],GI50 at 24 h [9] [µM],ΔTm [1] [°C],Activity [10] [%],further results
COC(=O)c1ccc(OC(=O)CCc2cc(OC)c(OC)c(OC)c2)cc1,–,–,–,–,–,–,–,–,–,Activity [1]: inactive; inhibition [2]: Active
CC(C)C[C@H](NC(=O)[C@H](Cc1ccccc1)NC(=O)c1cnccn1)B(O)O [BORTEZOMIB],Dose-dependent effect,5.3,2.2,23.5,> 500,168,101,29.5 to 42.2,100,inhibition (Staphylococcus aureus [11]): inactive
CC(C)C[C@H](NC(=O)CNC(=O)c1cc(Cl)ccc1Cl)B(O)O [IXAZOMIB],Dose-dependent effect,5.3 to 5.7,2.4,3.6,408,182,> 200,–,–,–
CN[C@H](CC(C)C)C(=O)N[C@H]1C(=O)N[C@@H](CC(N)=O)C(=O)N[C@H]2C(=O)N[C@H]3C(=O)N[C@H](C(=O)N[C@H](C(=O)O)c4cc(O)cc(O)c4-c4cc3ccc4O)[C@H](O)c3ccc(c(Cl)c3)Oc3cc2cc(c3O[C@@H]2O[C@H](CO)[C@@H](O)[C@H](O)[C@H]2O[C@H]2C[C@](C)(N)[C@H](O)[C@H](C)O2)Oc2ccc(cc2Cl)[C@H]1O,–,–,–,–,–,–,–,–,–,Activity (Staphylococcus aureus [12]): Active; Activity (Staphylococcus aureus [13]): Active; Activity (Staphylococcus aureus [14]): Active; Activity (Staphylococcus aureus [15]): Active; Activity (Staphylococcus aureus [16]): Active; Activity (Staphylococcus aureus [17]): Active; Activity (Staphylococcus aureus [18]): Active; Activity (Staphylococcus aureus [19]): Active
COc1ccc(C(=O)N[C@@H](Cc2ccccc2)C(=O)N[C@@H](CC(C)C)B(O)O)cc1,Dose-dependent effect,1.9,6.7,3.3,> 500,196,> 200,29.5 to 42.2,100,IC50 [20]: 3 to 25 µM; IC50 [21]: 3 to 25 µM; inhibition [22]: Active; inhibition [23]: inactive; inhibition [24]: inactive
CC(C)Cc1ccc(C(C)C(=O)N[C@@H](Cc2c[nH]c3ccccc23)C(=O)N[C@@H](CC(C)C)B(O)O)cc1 (some centres undefined),Dose-dependent effect,1.9,8,2.6,> 500,71.2,54.8,29.5 to 42.2,100,growth inhibition (GI) (Staphylococcus aureus [25]): inactive
COc1ccc(C(=O)N[C@@H](Cc2ccccc2)C(=O)N[C@@H](CC(C)C)B(O)O)c(C)c1,Dose-dependent effect,1.5,9.1,14.8,> 500,> 200,> 200,29.5 to 42.2,100,–
CC(C)Cc1ccc(C(C)C(=O)N[C@@H](Cc2ccc(O)cc2)C(=O)N[C@@H](CC(C)C)B(O)O)cc1 (some centres undefined),Dose-dependent effect,1.4,7.2,9.6,> 500,83,117,29.5 to 42.2,100,IC50 [20]: 3 to 25 µM; IC50 [21]: 3 to 25 µM; inhibition [22]: Active; inhibition [23]: inactive; inhibition [24]: inactive
